The values that follow come from paper PMC5203969 (Clinical cancer research : an official journal of the …, 2016).

Molecules are shown by their SMILES. Like-named read-outs stand apart in the source and are kept apart here.

One series concerns HCC78 NSCLC cell line. Nature of the series: Proliferation of HCC78 NSCLC cell line. The class given is cell-based, human. In outline:
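HCC-78 cells were obtained from ATCC (STR-authenticated) and passaged under 6 months. Cells were exposed to test compound for 72 hours, and viability was read by CellTiter Glo luminescence.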

For the next series, the system named is Parental Ba/F3 cells. Nature of the series: Proliferation of parental Ba/F3 cells grown in the presence of IL-3. The class given is cell-based, murine. The note with it: read-out: IC50 Parental Ba/F3. The gist of the method: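 Parental Ba/F3 cells are immortalized murine bone-marrow pro-B cells. They were incubated with test compound for 72 hours, and viability was measured by CellTiter Glo. Final DMSO was under 0.5%.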

For another series, the system named is CUTO-3 cells. Nature of the series: Proliferation of CUTO-3 tumor cells. The class given is cell-based, human.
The subject of series [1] is NTRK1 autophosphorylation in NIH-3T3 cells transformed with FLAG-tagged CD74-NTRK1. It is filed as cell-based. The note with it: 6 hours, western blot.
The test system of series [2] is NTRK1 autophosphorylation in CUTO-3 cells (MPRIP-NTRK1). The experiment in a line: Western blot of NTRK1 autophosphorylation in CUTO-3 cells. The note with it: 6 hours, dovitinib at 1000 nM. It is filed as cell-based, human. In outline: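 CUTO-3 cells (MPRIP-NTRK1, patient-derived) were treated with inhibitor for 6 hours. They were lysed for 30 min in 0.1% Triton X-100 plus protease inhibitor. Lysates were run on 4–12% Bis-Tris gels and transferred to PVDF. Membranes were blocked in 5% milk, then probed with primary antibody at 1:1,000 and secondary at 1:5,000.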
In general terms: Immunoblotting shows a protein as a band on a membrane.

The conditions of series [3]: observed in clinical trials; cited from earlier work.
A further series relates to F589V CD74-NTRK1. The class given is cell-based. The note with it: 293 cells transiently transfected with wild-type and F589V CD74-NTRK1.
For series [4], the system named is ROS1 autophosphorylation and ERK in CD74-ROS1 wild-type transformed Ba/F3 cells. The experiment in a line: Western blot of ROS1. The class given is cell-based, murine.
In series [5] the test system is ROS1 autophosphorylation and ERK in CD74-ROS1 G2032R transformed Ba/F3 cells. Nature of the series: Western blot of ROS1. It is filed as cell-based, murine.
Series [6] has as its system ROS1 autophosphorylation and ERK in CD74-ROS1 L2026M transformed Ba/F3 cells. The experiment in a line: Western blot of ROS1. The class given is cell-based, murine.
In series [7] the target is Ba/F3 cells transformed with CD74-ROS1 (wild-type) (Homo sapiens, UniProt P04233+P08922). Nature of the series: Proliferation of Ba/F3 cells transformed with CD74-ROS1 wild-type. The note with it: peak plasma level obtained through FDA-approved oral dosing. It is filed as cell-based, murine.
Ba/F3 cells transformed with CD74-ROS1 (wild-type), sequence (P08922 1883-2347 limits assumed, one chain of several): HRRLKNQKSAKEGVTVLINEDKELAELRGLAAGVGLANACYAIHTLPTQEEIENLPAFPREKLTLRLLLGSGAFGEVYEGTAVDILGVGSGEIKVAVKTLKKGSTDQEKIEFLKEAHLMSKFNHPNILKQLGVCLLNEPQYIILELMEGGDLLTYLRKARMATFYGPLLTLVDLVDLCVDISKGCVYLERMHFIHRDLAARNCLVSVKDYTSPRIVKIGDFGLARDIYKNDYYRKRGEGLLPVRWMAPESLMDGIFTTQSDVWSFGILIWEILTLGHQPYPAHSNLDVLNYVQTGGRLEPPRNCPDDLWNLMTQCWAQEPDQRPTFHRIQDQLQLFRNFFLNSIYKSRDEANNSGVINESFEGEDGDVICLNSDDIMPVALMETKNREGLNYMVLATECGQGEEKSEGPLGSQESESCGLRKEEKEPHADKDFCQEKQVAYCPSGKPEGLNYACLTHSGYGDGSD
The next series concerns medullary thyroid cancer. The note with it: cited from earlier work.
In a further series the test system is prostate cancer. The note with it: cited from earlier work.
In a further series the test system is RET-rearranged NSCLC. The note with it: of 3 patients with RET-rearranged NSCLC; cited from earlier work.
Series [8] concerns ROS1-rearranged metastatic lung adenocarcinoma. The experiment in a line: Treatment of one patient with ROS1-rearranged metastatic lung adenocarcinoma.
A further series concerns ROS1-rearranged NSCLC. The note with it: phase II; cited from earlier work.
Where [9] appears, read: Homo sapiens, HCC78, read-out: IC50 inhibition of the HCC78 NSCLC cell line.
The mark [10] stands for this setting: Homo sapiens, CUTO-3, read-out: IC50 inhibition of CUTO-3 cells, proliferation.
The mark [11] stands for this setting: read-out: IC50 inhibition of CUTO-3 cells, proliferation.

For the molecule `Cc1cc(Nc2ncc(Cl)c(Nc3ccccc3S(=O)(=O)C(C)C)n2)c(OC(C)C)cc1C1CCNCC1` [Ceritinib], the IC50 with HCC78 NSCLC cell line (setting [9]) amounted to 530 nM.
Regarding `CN1CCN(c2ccc3nc(-c4c(N)c5c(F)cccc5[nH]c4=O)[nH]c3c2)CC1` [dovitinib, Dovitinib], the IC50 in the series on Parental Ba/F3 cells (Mus musculus, BaF3, 72 h) is 4.2 µM; in the series on CUTO-3 cells (setting [10]), 170 nM. Moreover, the entries for the “inhibition of NTRK1 autophosphorylation” value in series [1] and in [2] were “weaker than would be suggested by its IC50 value” and “partial inhibition”, respectively. Besides, the “peak plasma level with oral dosing” value in series [3] is 568 nM.
`Cc1cc(N2CCOCC2)cc2[nH]c(-c3c(NC[C@@H](O)c4cccc(Cl)c4)cc[nH]c3=O)nc12` [BMS-536924]: the IC50 with Parental Ba/F3 cells (parental Ba/F3 cells, 72 hours) came out at 2.75 µM; with CUTO-3 cells (setting [11]), 34 nM. For the same molecule, the “inhibition of NTRK1 autophosphorylation” value in series [1] is listed as “inhibit NTRK1 autophosphorylation”; in series [2] it was “inhibited NTRK1 autophosphorylation”. Further, the “effect of F589V mutation on inhibition of NTRK1 autophosphorylation” value with F589V CD74-NTRK1 was “did not affect inhibition of NTRK1 autophosphorylation”.
`CN1CCN(c2ccc(C(=O)Nc3n[nH]c4ccc(Cc5cc(F)cc(F)c5)cc34)c(NC3CCOCC3)c2)CC1` [Entrectinib, entrectinib]: the IC50 in the series on HCC78 NSCLC cell line (setting [9]) is 450 nM. Besides, the “phosphorylation of ROS1 and ERK” value in series [4], in series [5] and in series [6] was “only effective at blocking activity of wild-type ROS1 signaling” each time.
As for `CCc1cc2c(cc1N1CCC(N3CCOCC3)CC1)C(C)(C)c1[nH]c3cc(C#N)ccc3c1C2=O` [Alectinib], the IC50 in the series on HCC78 NSCLC cell line (setting [9]) amounted to 750 nM.
On to `COc1cc(N2CCC(N3CCN(C)CC3)CC2)ccc1Nc1ncc(Cl)c(Nc2ccccc2P(C)(C)=O)n1` [Brigatinib, brigatinib], for which the IC50 in the series on HCC78 NSCLC cell line (setting [9]) came out at 2200 nM. The “phosphorylation of ROS1 and ERK” value in series [4] is “inhibits the phosphorylation of ROS1 and ERK”; in [5], “less activity seen”; in series [6], “inhibits the phosphorylation of ROS1 and ERK”.
As to `COc1cc2nccc(Oc3ccc(NC(=O)C4(C(=O)Nc5ccc(F)cc5)CC4)cc3)c2cc1OC` [Cabozantinib, cabozantinib], the “fold by which inhibitory concentrations are below the peak plasma level” value in [7] is listed as ~ 50 fold. For the same molecule, the IC50 in the series on HCC78 NSCLC cell line (setting [9]) came to 1360 nM. The “phosphorylation of ROS1 and ERK” value in series [4] is “a decrease is seen in the phosphorylation of ROS1 and ERK”; in series [5], “a decrease is seen in the phosphorylation of ROS1 and ERK”; in series [6], “a decrease is seen in the phosphorylation of ROS1 and ERK”. In addition, in the series with medullary thyroid cancer (medullary thyroid cancer study), the patients with dose-reductions is on record as 79%. Further, the progression-free survival in the series on medullary thyroid cancer (medullary thyroid cancer, vs. 4 months placebo) was 11.2 months. The “patients with doses held” value in the series with medullary thyroid cancer (medullary thyroid cancer) is 65%. In addition, the “patients with discontinuation due to adverse events” value in the series on medullary thyroid cancer (phase III thyroid cancer study) is 16%. Moreover, the discontinuation rate is 18% in the series with prostate cancer (40 mg group) and 25% in the series with prostate cancer (100 mg group). In addition, the “rate of dose reduction” value with prostate cancer (40 mg group) is recorded as 31%; in the series on prostate cancer (100 mg group), 84%. The “patients with a partial response” value with RET-rearranged NSCLC is 2 patients. Also, in the series with RET-rearranged NSCLC, the “patients with stable disease” value is recorded as 1 patient. In series [8] (4 weeks after initiation of cabozantinib, from 1.7 cm), the “right lower lobe lesion size on CT” value is listed as 1.4 cm. Also, the fatigue result in series [8] (single patient, after approximately 3 weeks on treatment) is “grade II”. Besides, the palmar-plantar erythrodysesthesia entry in series [8] (single patient, after approximately 3 weeks on treatment, 140 to 80 mg daily) is “grade III”.
With `C[C@]12O[C@H](C[C@]1(O)CO)n1c3ccccc3c3c4c(c5c6ccccc6n2c5c31)CNC4=O` [lestaurtinib, Lestaurtinib], the IC50 with Parental Ba/F3 cells (Mus musculus, BaF3, 72 h) came out at 3.4 µM; in the series with CUTO-3 cells (setting [10]), 3.5 nM; with CUTO-3 cells (setting [11]), 3 nM. Moreover, the figures for the “inhibition of NTRK1 autophosphorylation” value in [1] and in series [2] were “inhibit NTRK1 autophosphorylation” and “inhibited NTRK1 autophosphorylation”, respectively. The “effect of F589V mutation on inhibition of NTRK1 autophosphorylation” value with F589V CD74-NTRK1 is on record as “did not affect inhibition of NTRK1 autophosphorylation”.
With `C[C@H]1Oc2cc(cnc2N)-c2c(nn(C)c2C#N)CN(C)C(=O)c2ccc(F)cc21` [PF-06463922], in the series with HCC78 NSCLC cell line (read-out: IC50 inhibition of the HCC78 NSCLC cell line, proliferation), the IC50 is more than 10000 nM. Further, the “phosphorylation of ROS1 and ERK” value in series [4] was “inhibited wild-type and L2026M mutant ROS1 autophosphorylation and ERK activation”; in [5] it was “little effect on signaling”; in series [6], “inhibited wild-type and L2026M mutant ROS1 autophosphorylation and ERK activation”.
Turning to `C[C@@H](Oc1cc(-c2cnn(C3CCNCC3)c2)cnc1N)c1c(Cl)ccc(F)c1Cl` [Crizotinib, crizotinib], the IC50 with CUTO-3 cells (Homo sapiens, CUTO-3, read-out: IC50 inhibition of CUTO-3 cells) was 462 nM. Further, the IC50 with HCC78 NSCLC cell line (setting [9]) is 1600 nM. Besides, in [4], the “phosphorylation of ROS1 and ERK” value is “inhibits the phosphorylation of ROS1 and ERK”. Besides, in the series on ROS1-rearranged NSCLC, the progression-free survival was 19.2 month and the response rate was 72%.
As to `COc1cc2c(Oc3ccc(NC(=O)C4(C(=O)Nc5ccc(F)cc5)CC4)cc3F)ccnc2cc1OCCCN1CCOCC1` [Foretinib, foretinib], the IC50 in the series with HCC78 NSCLC cell line (setting [9]) is 460 nM. The “phosphorylation of ROS1 and ERK” value in [4] is “a decrease is seen in the phosphorylation of ROS1 and ERK”; in series [5], “a decrease is seen in the phosphorylation of ROS1 and ERK”; in [6] it was “a decrease is seen in the phosphorylation of ROS1 and ERK”.
